# High-throughput results as filed in PubChem BioAssay.
# Candida biofilm: kills Candida albicans biofilms; 85,000 tested, 0.14% active; C. albicans biofilm + clotrimazole, Alamar Blue; inhibition, % at 6 µM; AID 834;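 active = inhibition above 20%; inactive = inhibition below 20%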;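 note: preformed 24 hr biofilms exposed to compound for 48 hr; 0% = biofilm without compound and 100% = blank killed by clotrimazole plus chlorhexidine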
# Jurkat tox 60K: cytotoxic compounds reducing Jurkat cell viability; Jurkat E6.1 viability, ATP luminescence, 48 h; inhibition, % at 4 µM; 56,000 tested, 1.2% active; AID 463;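 active = inhibition above the mean inhibition of all tested compounds plus 3 SD, cut at about 28% in these data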
# HEK293 NFkB inh: inhibitors of the PMA/ionomycin-induced NF-kB reporter in HEK293 cells; HEK-293 NF-kB luciferase reporter, luminescence; inhibition, % at 3 µM; 62,000 tested, 0.21% active; AID 465;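 active = inhibition above the mean of all tested compounds plus 3 SD, cut at about 40% in these data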;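 note: 0% = stimulated DMSO wells and 100% = 10 µM reference inhibitor 5653914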
#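 System: NF-kB luciferase reporter HEK-293 cells | Replication: Single test | Control set: DMSO vs reference inhibitor | Evaluation: % inhibition | Schedule: 1 h pretreatment, 16 h stimulation, 37 °C | Probe or stimulus: PMA with ionomycin | Compound dosing: One dose, 3 µM | Detection: Luciferase luminescence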
# TNAP act DEA: activators of human TNAP at intermediate phosphate acceptor. 64,000 tested, under 10 active. P05186. activation factor at 20 µM. AID 813. purified TNAP, CDP-star luminescence, 100 mM DEA, 30 min; hits give high values; scale: 0 levamisole-inhibited, 1 vehicle-only enzyme;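 active = activation factor of at least 2 at 20 µM, relative to controls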
# Target sequence (P05186 whole entry, looked up): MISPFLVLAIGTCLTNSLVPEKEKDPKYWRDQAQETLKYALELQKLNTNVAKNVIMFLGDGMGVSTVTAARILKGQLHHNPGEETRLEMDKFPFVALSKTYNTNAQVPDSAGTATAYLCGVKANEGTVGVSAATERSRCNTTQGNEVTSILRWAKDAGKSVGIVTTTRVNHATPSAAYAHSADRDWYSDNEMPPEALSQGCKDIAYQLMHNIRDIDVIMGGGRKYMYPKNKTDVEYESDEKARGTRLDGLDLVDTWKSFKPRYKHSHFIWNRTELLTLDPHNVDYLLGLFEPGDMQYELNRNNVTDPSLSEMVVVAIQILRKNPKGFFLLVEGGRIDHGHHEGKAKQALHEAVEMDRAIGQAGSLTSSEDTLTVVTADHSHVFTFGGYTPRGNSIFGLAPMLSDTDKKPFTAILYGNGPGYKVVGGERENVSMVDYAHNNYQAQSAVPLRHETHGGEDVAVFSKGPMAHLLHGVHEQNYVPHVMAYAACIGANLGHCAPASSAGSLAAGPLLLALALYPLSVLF
# MMP13 inh: blocks human MMP13 activity | AID 570 | MMP-13 fTHP FRET cleavage, Mca fluorescence | 65,000 tested, 0.07% active | inhibition, % at 4 µM | P45452;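 active = inhibition above the mean of compound-free control plate wells plus 3 SD, cut at about 14% in these data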;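 note: 0% = DMSO wells and 100% = wells with reference MMP-13 inhibitor after basal subtraction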
# Active calls of the source: *; / = no result shown. The entries come from a sample that favours hits as a whole.
SMILES,Candida biofilm,Jurkat tox 60K,HEK293 NFkB inh,TNAP act DEA,MMP13 inh
O=C(c1ccc(NC2=NC3CS(=O)(=O)CC3S2)cc1)N1CCc2ccccc2C1 (centres undefined),29*,3,13,0.9,2
CCOC(=O)C1CCN(C(c2cccnc2)c2c(NC(=O)c3ccco3)sc(C)c2C)CC1 (centres undefined),-1,34*,9,0.9,0
COc1ccccc1NC(=O)Cc1nn(C)c(=O)c2ccccc12,/,58*,28,1,1
Cc1ccc(N(CC(O)CON=C2c3ccccc3-c3ccccc32)S(C)(=O)=O)cc1 (centres undefined),7,/,/,/,/
CCOC(=O)c1sc(NS(=O)(=O)c2ccccc2Cl)nc1C,2,/,/,/,/
O=C(Nc1nnc(-c2cccs2)o1)c1cccc(F)c1,17,75*,-8,0.8,4
O=C(CCS(=O)(=O)c1cccc2nsnc12)NCc1ccccc1Cl,0,/,/,/,/
Cc1nn(-c2ccccc2)c(Cl)c1C1C(C#N)=C(N)Oc2n[nH]c(C)c21 (centres undefined),/,-2,44*,0.9,-1
CC(=O)N1CCN=C1SCc1ccc(Br)cc1,24*,0,10,1,1
CNc1nc2c(c(=O)n(C)c(=O)n2C)n1Cc1ccccc1,-2,45*,14,0.9,6
Cc1cc(C)nc(SCC(=O)Nc2ccc(N3CCOCC3)c(Cl)c2)n1,1,58*,17,0.9,3
Cc1nn(-c2ccccc2)c(Cl)c1C(=O)Nc1nnc(C2CCCCC2)s1,6,/,/,/,/
Cc1cc(N2CCN(C)CC2)nc2ccc(NC(=O)c3cccnc3Cl)cc12,61*,/,/,/,/
CCOC(=O)/C(C#N)=C1/C=CN(c2ccccc2)C=N1,6,/,14,0.9,3
O=C(Nc1nccs1)C1CCCN(S(=O)(=O)c2cccnc2)C1 (centres undefined),9,-3,8,1,7
N=c1c2c(n(Cc3ccc(F)cc3)c3c1CCC3)CCC2,4,24,13,1,-2
COc1ccc(NC(=O)CCc2nc(-c3ccccc3F)no2)cc1,5,1,20,1,3
CC(=O)N1CCN=C1SCc1cccc(C(F)(F)F)c1,/,7,26,1,-2
Cc1cc(NC(=O)CCS(=O)(=O)c2nc(-c3ccccc3)cc(C(F)(F)F)n2)no1,-2,33*,8,0.9,1
CCN1CCN(S(=O)(=O)c2cc(OCC(=O)NC3CCCCC3)c(C)cc2Cl)CC1,6,53*,24,0.9,2
COc1ccc(NC(=O)c2ccc(N(C)S(C)(=O)=O)cc2)cc1OC,-2,0,12,0.9,3
COc1ccc(OCc2nn3c(-c4ccco4)nnc3s2)cc1,2,6,5,0.8,5
Cc1nc2ccc(S(=O)(=O)Nc3ccccc3C)cc2s1,2,30*,12,0.9,3
CSc1n[nH]c(NCc2ccc(C)cc2)n1,9,/,/,/,/
CC(C)Oc1ccccc1C1CC(=O)Nc2cc3c(cc21)OCO3 (centres undefined),1,97*,26,0.9,-3
SMILES,Candida biofilm,Jurkat tox 60K,HEK293 NFkB inh,TNAP act DEA,MMP13 inh
CNC(=O)N(C1=NCC(C)(C)S1)c1ccc(F)c(Cl)c1,10,49*,9,0.9,6
O=C(NCc1cccs1)c1nc2c(nnn2Cc2ccccc2Cl)c(=O)[nH]1,-1,40*,53*,0.9,-4
O=c1cc(-c2ccccc2)[nH]c2ccccc12,7,93*,30,1,-8
COC(=O)C1=C(C(=O)OC)C2(OC1c1ccccc1C)C(=O)c1ccccc1C2=O (centres undefined),5,/,/,/,/
C=CCNc1nc(-c2c(C)nc3sccn23)cs1,4,10,9,1,-3
Cc1ccc(C)c(/C(O)=C2\C(=O)C(=O)N(CCCN(C)C)C2c2cccnc2)c1 (centres undefined),/,/,14,1,9
CCCn1c(N)c(C(=O)CSc2nnnn2-c2ccc(O)cc2)c(=O)n(C)c1=O,83*,/,/,/,/
Cc1cc(NC(=O)CN2CCN(c3ccccc3F)CC2)nc2c1c(=O)oc1ccccc12,8,1,4,1,1
CCCOc1ccccc1C1CC(=O)Nc2cc3c(cc21)OCCO3 (centres undefined),/,98*,47*,0.8,4
Cn1nc(CC(=O)Nc2ccc(N3CCN(C(=O)OC(C)(C)C)CC3)cc2)c2ccccc2c1=O,6,99*,45*,0.9,-2
CCN(CC(=O)NCc1ccc(F)cc1)CC(O)COCc1cccc(OC)c1 (centres undefined),9,0,15,1.1,-1
CCOC(=O)/C(C#N)=C1/C=Nc2ccccc2N1,3,4,13,0.9,14*
